Measurements taken from ChEMBL document CHEMBL1275592, “AmpN-AmpG operon is essential for expression of L1 and L2 beta-lactamases in Stenotrophomonas maltophilia” (2010).
In brackets after ≈: the same amount, converted by molar mass.

Key:
[1] = biological target: T1, Catechol 2,3-dioxygenase (Stenotrophomonas maltophilia) (UniProt A7LB47); assay: Induction of catechol 2,3-dioxygenase activity in ampN deficient Stenotrophomonas maltophilia KJ harboring pRK-NG and ampG gene with xylE-Gmomega cassette insertion at 20 ug/ml
T1 sequence (whole entry): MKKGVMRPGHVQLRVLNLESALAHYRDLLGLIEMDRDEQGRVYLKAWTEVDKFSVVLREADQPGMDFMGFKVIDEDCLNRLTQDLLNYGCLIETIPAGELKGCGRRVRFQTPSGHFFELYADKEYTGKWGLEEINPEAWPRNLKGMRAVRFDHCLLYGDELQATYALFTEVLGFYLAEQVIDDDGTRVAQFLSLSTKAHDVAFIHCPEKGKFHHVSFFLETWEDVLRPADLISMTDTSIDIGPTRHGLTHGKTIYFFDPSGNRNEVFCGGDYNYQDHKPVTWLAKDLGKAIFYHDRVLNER
How it was run: (§1)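 C23O (xylE product) activity assayed in intact cells, with cefuroxime 20 μg/ml as inducer. Rate calculated with extinction coefficient 44,000 M−1 cm−1. One unit (Uc) converts 1 nmol substrate/min. Specific activity given as Uc/OD450. Plasmids were introduced into S. maltophilia by conjugation and confirmed by colony PCR.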

[2] = test system: Stenotrophomonas maltophilia; assay: Antimicrobial activity against Stenotrophomonas maltophilia KJN2 harboring pRK-NG plasmid and ampN with xylE-Gmomega cassette insertion by agar dilution method; format: functional
How it was run: (§2)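 MICs were determined in triplicate by standard 2-fold serial agar dilution, following CLSI guidelines.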

[3] = test system: Stenotrophomonas maltophilia; assay: Induction of beta-lactamase activity in Stenotrophomonas maltophilia KJ harboring pRK415 plasmid at 20 ug/ml
How it was run: (§3)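 Cells were induced with cefuroxime at 20 μg/ml. β-Lactamase activity was measured as nitrocefin hydrolysis at 486 nm, using ε 20,500 M−1 cm−1. Specific activity is nmol nitrocefin hydrolysed/min/mg protein. Protein was measured by dye-binding assay against a BSA standard. Basal and induced activities are both reported.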

[4] = test system: Stenotrophomonas maltophilia; assay: Induction of beta-lactamase activity in Stenotrophomonas maltophilia KJN1 harboring ampN with xylE-Gmomega cassette insertion at 20 ug/ml; how it was run: as §3
[5] = test system: Stenotrophomonas maltophilia; assay: Induction of beta lactamase activity in Stenotrophomonas maltophilia KJN2 harboring pRK-EcG and ampN with xylE-Gmomega cassette insertion at 20 ug/ml; how it was run: as §3
[6] = biological target: T1, Catechol 2,3-dioxygenase (Stenotrophomonas maltophilia); assay: Induction of catechol 2,3-dioxygenase activity in ampN deficient Stenotrophomonas maltophilia KJ harboring pRK415 and ampG gene with xylE-Gmomega cassette insertion at 20 ug/ml; how it was run: as §1
[7] = test system: Stenotrophomonas maltophilia; assay: Antimicrobial activity against Stenotrophomonas maltophilia KJN1 harboring ampN with xylE-Gmomega cassette insertion by agar dilution method; format: functional; how it was run: as §2
[8] = biological target: T1, Catechol 2,3-dioxygenase (Stenotrophomonas maltophilia); assay: Induction of catechol 2,3-dioxygenase activity in Stenotrophomonas maltophilia KJ harboring pRKF1 plasmid at 20 ug/ml; how it was run: as §1
[9] = test system: Stenotrophomonas maltophilia; assay: Antimicrobial activity against Stenotrophomonas maltophilia KJ by agar dilution method; format: functional; how it was run: as §2
[10] = test system: Stenotrophomonas maltophilia; assay: Induction of beta lactamase activity in Stenotrophomonas maltophilia KJN2 harboring pRK-NG and ampN with xylE-Gmomega cassette insertion at 20 ug/ml; how it was run: as §3
[11] = biological target: T1, Catechol 2,3-dioxygenase (Stenotrophomonas maltophilia); assay: Induction of catechol 2,3-dioxygenase activity in Stenotrophomonas maltophilia KJG harboring ampG with xylE-Gmomega cassette insertion at 20 ug/ml; how it was run: as §1
[12] = test system: Stenotrophomonas maltophilia; assay: Induction of beta lactamase activity in Stenotrophomonas maltophilia KJN2 harboring pRK-G and ampN with xylE-Gmomega cassette insertion at 20 ug/ml; how it was run: as §3
[13] = test system: Stenotrophomonas maltophilia; assay: Induction of beta-lactamase activity in ampN deficient Stenotrophomonas maltophilia KJ at 20 ug/ml; how it was run: as §3
[14] = biological target: T1, Catechol 2,3-dioxygenase (Stenotrophomonas maltophilia); assay: Induction of catechol 2,3-dioxygenase activity in ampN deficient Stenotrophomonas maltophilia KJ harboring pRK-N and ampG gene with xylE-Gmomega cassette insertion at 20 ug/ml; how it was run: as §1
[15] = test system: Stenotrophomonas maltophilia; assay: Induction of beta-lactamase activity in ampN deficient Stenotrophomonas maltophilia KJ harboring ampG gene with xylE-Gmomega cassette insertion at 20 ug/ml; how it was run: as §3
[16] = test system: Stenotrophomonas maltophilia; assay: Antimicrobial activity against ampN deficient Stenotrophomonas maltophilia KJ by agar dilution method; format: functional; how it was run: as §2
[17] = test system: Stenotrophomonas maltophilia; assay: Antimicrobial activity against ampN deficient Stenotrophomonas maltophilia KJ harboring ampG with xylE-Gmomega cassette insertion by agar dilution method; format: functional; how it was run: as §2
[18] = biological target: T1, Catechol 2,3-dioxygenase (Stenotrophomonas maltophilia); assay: Induction of catechol 2,3-dioxygenase activity in Stenotrophomonas maltophilia KJ harboring pRKF2 plasmid at 20 ug/ml; how it was run: as §1
[19] = test system: Stenotrophomonas maltophilia; assay: Antimicrobial activity against Stenotrophomonas maltophilia KJN2 harboring pRK415 plasmid and ampN with xylE-Gmomega cassette insertion by agar dilution method; format: functional; how it was run: as §2
[20] = test system: Stenotrophomonas maltophilia; assay: Induction of beta-lactamase activity in Stenotrophomonas maltophilia KJN2 harboring ampN with xylE-Gmomega cassette insertion at 20 ug/ml; how it was run: as §3
[21] = test system: Stenotrophomonas maltophilia; assay: Antimicrobial activity against Stenotrophomonas maltophilia KJG harboring ampG with xylE-Gmomega cassette insertion by agar dilution method; format: functional; how it was run: as §2
[22] = test system: Stenotrophomonas maltophilia; assay: Antimicrobial activity against Stenotrophomonas maltophilia KJN2 harboring ampN with xylE-Gmomega cassette insertion by agar dilution method; format: functional; how it was run: as §2
[23] = test system: Stenotrophomonas maltophilia; assay: Induction of beta-lactamase activity in Stenotrophomonas maltophilia KJ at 20 ug/ml
How it was run: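 Cefuroxime 20 μg/ml added as inducer. β-lactamase activity read by nitrocefin hydrolysis at 486 nm (ε 20,500 M−1 cm−1). Specific activity given as nmol nitrocefin hydrolyzed/min/mg protein. Protein measured by Bio-Rad assay against a BSA standard. L1 versus L2 split by the modified nitrocefin-EDTA method.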

[24] = biological target: T1, Catechol 2,3-dioxygenase (Stenotrophomonas maltophilia); assay: Induction of catechol 2,3-dioxygenase activity in Stenotrophomonas maltophilia KJN1 harboring ampN with xylE-Gmomega cassette insertion at 20 ug/ml; how it was run: as §1
[25] = biological target: T1, Catechol 2,3-dioxygenase (Stenotrophomonas maltophilia); assay: Induction of catechol 2,3-dioxygenase activity in Stenotrophomonas maltophilia KJ harboring pRK415 plasmid at 20 ug/ml; how it was run: as §1
[26] = biological target: T1, Catechol 2,3-dioxygenase (Stenotrophomonas maltophilia); assay: Induction of catechol 2,3-dioxygenase activity in Stenotrophomonas maltophilia KJ harboring pRKF3 plasmid at 20 ug/ml; how it was run: as §1
[27] = biological target: T1, Catechol 2,3-dioxygenase (Stenotrophomonas maltophilia); assay: Induction of catechol 2,3-dioxygenase activity in ampN deficient Stenotrophomonas maltophilia KJ harboring ampG gene with xylE-Gmomega cassette insertion at 20 ug/ml; how it was run: as §1
[28] = test system: Stenotrophomonas maltophilia; assay: Induction of beta-lactamase activity in Stenotrophomonas maltophilia KJ harboring pRK-NG plasmid at 20 ug/ml; how it was run: as §3
[29] = test system: Stenotrophomonas maltophilia; assay: Antimicrobial activity against Stenotrophomonas maltophilia KJN2 harboring pRK-G plasmid and ampN with xylE-Gmomega cassette insertion by agar dilution method; format: functional; how it was run: as §2
[30] = test system: Stenotrophomonas maltophilia; assay: Induction of beta-lactamase activity in Stenotrophomonas maltophilia KJG harboring ampG with xylE-Gmomega cassette insertion at 20 ug/ml; how it was run: as §3
[31] = biological target: T1, Catechol 2,3-dioxygenase (Stenotrophomonas maltophilia); assay: Induction of catechol 2,3-dioxygenase activity in Stenotrophomonas maltophilia KJN2 harboring ampN with xylE-Gmomega cassette insertion at 20 ug/ml; how it was run: as §1
[32] = biological target: T1, Catechol 2,3-dioxygenase (Stenotrophomonas maltophilia); assay: Induction of catechol 2,3-dioxygenase activity in Stenotrophomonas maltophilia KJ harboring pRKF4 plasmid at 20 ug/ml; how it was run: as §1
[33] = biological target: T1, Catechol 2,3-dioxygenase (Stenotrophomonas maltophilia); assay: Induction of catechol 2,3-dioxygenase activity in Stenotrophomonas maltophilia KJ harboring pRKF5 plasmid at 20 ug/ml; how it was run: as §1
[34] = test system: Stenotrophomonas maltophilia; assay: Induction of beta lactamase activity in Stenotrophomonas maltophilia KJN2 harboring pRK415 and ampN with xylE-Gmomega cassette insertion at 20 ug/ml; how it was run: as §3
[35] = biological target: T1, Catechol 2,3-dioxygenase (Stenotrophomonas maltophilia); assay: Induction of catechol 2,3-dioxygenase activity in Stenotrophomonas maltophilia KJ harboring pRKF6 plasmid at 20 ug/ml; how it was run: as §1
[36] = test system: Stenotrophomonas maltophilia; assay: Antimicrobial activity against Stenotrophomonas maltophilia KJN2 harboring pRK-EcG plasmid and ampN with xylE-Gmomega cassette insertion by agar dilution method; format: functional; how it was run: as §2
[37] = biological target: T1, Catechol 2,3-dioxygenase (Stenotrophomonas maltophilia); assay: Induction of catechol 2,3-dioxygenase activity in ampN deficient Stenotrophomonas maltophilia KJ harboring pRK-G and ampG gene with xylE-Gmomega cassette insertion at 20 ug/ml; how it was run: as §1
[38] = test system: Stenotrophomonas maltophilia; assay: Antimicrobial activity against Stenotrophomonas maltophilia KJN2 harboring pRK-G plasmid and ampN with xylE-Gmomega cassette insertion by Etest; format: functional
How it was run: (§4)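 Imipenem and meropenem MICs were read from Etest strips, following the manufacturer's instructions.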

[39] = test system: Stenotrophomonas maltophilia; assay: Antimicrobial activity against Stenotrophomonas maltophilia KJN2 harboring pRK415 plasmid and ampN with xylE-Gmomega cassette insertion by Etest; format: functional; how it was run: as §4
[40] = test system: Stenotrophomonas maltophilia; assay: Antimicrobial activity against Stenotrophomonas maltophilia KJN2 harboring pRK-NG plasmid and ampN with xylE-Gmomega cassette insertion by Etest; format: functional; how it was run: as §4
[41] = test system: Stenotrophomonas maltophilia; assay: Antimicrobial activity against ampN deficient Stenotrophomonas maltophilia KJ harboring ampG with xylE-Gmomega cassette insertion by Etest; format: functional; how it was run: as §4
[42] = test system: Stenotrophomonas maltophilia; assay: Antimicrobial activity against Stenotrophomonas maltophilia KJ by Etest; format: functional; how it was run: as §4
[43] = test system: Stenotrophomonas maltophilia; assay: Antimicrobial activity against Stenotrophomonas maltophilia KJN2 harboring pRK-EcG plasmid and ampN with xylE-Gmomega cassette insertion by Etest; format: functional; how it was run: as §4
[44] = test system: Stenotrophomonas maltophilia; assay: Antimicrobial activity against ampN deficient Stenotrophomonas maltophilia KJ by Etest; format: functional; how it was run: as §4
[45] = test system: Stenotrophomonas maltophilia; assay: Antimicrobial activity against Stenotrophomonas maltophilia KJN2 harboring ampN with xylE-Gmomega cassette insertion by Etest; format: functional; how it was run: as §4
[46] = test system: Stenotrophomonas maltophilia; assay: Antimicrobial activity against Stenotrophomonas maltophilia KJN1 harboring ampN with xylE-Gmomega cassette insertion by Etest; format: functional; how it was run: as §4
[47] = test system: Stenotrophomonas maltophilia; assay: Antimicrobial activity against Stenotrophomonas maltophilia KJG harboring ampG with xylE-Gmomega cassette insertion by Etest; format: functional; how it was run: as §4

SMILES: CO/N=C(\C(=O)N[C@@H]1C(=O)N2C(C(=O)O)=C(COC(N)=O)CS[C@H]12)c1ccco1 [CEFUROXIME]
- Activity (nmol/min/OD450) [1]: 5
- MIC [2]: > 1020 µg/mL
- Activity [3]: 1740 U/mg
- Activity [4]: 5 U/mg
- Activity [5]: 882 U/mg
- Activity (nmol/min/OD450) [6]: 5
- MIC [7]: 32 µg/mL (≈ 75.4 µM)
- Activity (nmol/min/OD450) [8]: 6
- MIC [9]: > 1020 µg/mL
- Activity [10]: 1450 U/mg
- Activity (nmol/min/OD450) [11]: 41
- Activity [12]: 12 U/mg
- Activity [13]: 6 U/mg
- Activity (nmol/min/OD450) [14]: 5
- Activity [15]: 3 U/mg
- MIC [16]: 32 µg/mL (≈ 75.4 µM)
- MIC [17]: 32 µg/mL (≈ 75.4 µM)
- Activity (nmol/min/OD450) [18]: 50
- MIC [19]: 32 µg/mL (≈ 75.4 µM)
- Activity [20]: 5 U/mg
- MIC [21]: 32 µg/mL (≈ 75.4 µM)
- MIC [22]: 32 µg/mL (≈ 75.4 µM)
- Activity [23]: 1520 U/mg
- Activity (nmol/min/OD450) [24]: 4
- Activity (nmol/min/OD450) [25]: 0
- Activity (nmol/min/OD450) [26]: 6
- Activity (nmol/min/OD450) [27]: 4
- Activity [28]: 1620 U/mg
- MIC [29]: 64 µg/mL (≈ 151 µM)
- Activity [30]: 6 U/mg
- Activity (nmol/min/OD450) [31]: 39
- Activity (nmol/min/OD450) [32]: 45
- Activity (nmol/min/OD450) [33]: 6
- Activity [34]: 18 U/mg
- Activity (nmol/min/OD450) [35]: 8
- MIC [36]: > 1020 µg/mL
- Activity (nmol/min/OD450) [37]: 4

SMILES: C[C@@H](O)[C@H]1C(=O)N2C(C(=O)O)=C(SCCNC=N)C[C@H]12 [IMIPENEM ANHYDROUS]
- MIC [38]: 3 µg/mL (≈ 10 µM)
- MIC [39]: 1.5 µg/mL (≈ 5.01 µM)
- MIC [40]: > 32 µg/mL
- MIC [41]: 2 µg/mL (≈ 6.68 µM)
- MIC [42]: > 32 µg/mL
- MIC [43]: > 32 µg/mL
- MIC [44]: 4 µg/mL (≈ 13.4 µM)
- MIC [45]: 2 µg/mL (≈ 6.68 µM)
- MIC [46]: 4 µg/mL (≈ 13.4 µM)
- MIC [47]: 2 µg/mL (≈ 6.68 µM)
